{"source": "ChEMBL document CHEMBL1126903", "key": {"[1]": {"experiment": "The pKa value was measured at 17-O chemical shift changes due to protonation"}, "[2]": {"experiment": "The pKa value was measured at 31-P chemical shift changes due to protonation"}, "[3]": {"experiment": "The pKa value was measured at 15-N chemical shift changes due to protonation", "outline": "(§1)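 Chemical shift recorded at 4 °C across a pH series. Sample pH was read in an ice-water bath (0-4 °C) before and after each NMR run and the two readings averaged, with no correction for deuterium or temperature. The meter was calibrated at 20 °C. pKa came from fitting single- or double-ionization titration equations to shift versus pH, with error estimated at about 0.05 pH units.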"}, "[4]": {"experiment": "The pKa value was measured at N15 chemical shift changes due to protonation", "outline": "as §1"}}}
{"smiles": "O=P(O)(O)NP(=O)(O)O", "values": [{"measurement": "pKa", "setting": "[1]", "value": 10.4}, {"measurement": "pKa", "setting": "[2]", "value": 10.3}]}
{"smiles": "NP(=O)(O)O", "values": [{"measurement": "pKa", "setting": "[3]", "value": 2.8}, {"measurement": "pKa", "setting": "[2]", "value": 3}]}
{"smiles": "NP(N)(=O)O", "values": [{"measurement": "pKa", "setting": "[3]", "value": 5.4}, {"measurement": "pKa", "setting": "[2]", "value": 5.4}]}
{"smiles": "N[C@@H](Cc1c[nH]cn1)C(=O)O", "values": [{"measurement": "pKa", "setting": "[4]", "value": 6.2}]}
{"smiles": "Nc1ncnc2c1ncn2[C@@H]1O[C@H](COP(=O)(O)OP(=O)(O)OP(=O)(O)O)[C@@H](O)[C@H]1O", "values": [{"measurement": "pKa", "setting": "[2]", "value": 6.6}]}
{"smiles": "c1c[nH]cn1", "values": [{"measurement": "pKa", "setting": "[4]", "value": 7}]}
{"smiles": "CCOP(=O)(NP(=O)(OCC)OCC)OCC", "values": [{"measurement": "pKa", "setting": "[1]", "value": 4.2}, {"measurement": "pKa", "setting": "[2]", "value": 3.8}]}
